Assays:
[1] = tested on: Human immunodeficiency virus 1; experiment: Antiviral activity against wild type HIV-1 IIIB infected in human MT4 cells […]; assay type: functional, organism-based; settings: Human immunodeficiency virus 1, IIIB
[2] = Cytotoxicity against human MT4 cells by MTT assay; assay type: toxicity, cell-based
[3] = Selectivity index, ratio of CC50 for cytotoxicity against human MT4 cells to EC50 for antiviral activity against wild type HIV-1 IIIB infected in human MT4 cells; assay type: toxicity, cell-based; settings: read-out: Ratio CC50/EC50
Procedure, shortened: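 Selectivity index calculated as CC50/EC50 ratio, both values from MTT viability readout in MT-4 cells, antiviral arm using wild-type HIV-1 IIIB.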

[4] = tested on: Human immunodeficiency virus 1; experiment: Antiviral activity against HIV-1 harboring L100I mutant infected in human MT4 cells […]; assay type: functional, organism-based; settings: Human immunodeficiency virus 1, MT4
[5] = tested on: Human immunodeficiency virus 1; experiment: Antiviral activity against HIV-1 harboring K103N mutant infected in human MT4 cells […]; assay type: functional, organism-based; settings: Human immunodeficiency virus 1, MT4
[6] = tested on: Human immunodeficiency virus 1; experiment: Antiviral activity against HIV-1 harboring Y181C mutant infected in human MT4 cells […]; assay type: functional, organism-based; settings: Human immunodeficiency virus 1, MT4
[7] = tested on: Human immunodeficiency virus 1; experiment: Antiviral activity against HIV-1 harboring E138K mutant infected in human MT4 cells […]; assay type: functional, organism-based; settings: Human immunodeficiency virus 1, MT4
[8] = biological target: Human immunodeficiency virus type 1 reverse transcriptase (Human immunodeficiency virus 1, UniProt Q72547); experiment: Inhibition of wild type HIV-1 Reverse transcriptase
[9] = tested on: Human immunodeficiency virus 1; experiment: Antiviral activity against HIV-1 harboring Y188L mutant infected in human MT4 cells assessed as inhibition of virus-induced cytopathic effect by MTT assay; settings: Human immunodeficiency virus 1, MT4
[10] = biological target: Human immunodeficiency virus type 1 reverse transcriptase (Human immunodeficiency virus 1) (UniProt Q72547); experiment: Potency index, ratio of Nevirapine IC50 to test compound IC50 for inhibition of wild type HIV-1 Reverse transcriptase
[11] = Stability in human plasma assessed as parent compound remaining measured immediately; assay type: ADME, cell-free; settings: read-out: Stability
[12] = Stability in human plasma assessed as parent compound remaining measured at 15 mins; assay type: ADME, cell-free; settings: read-out: Stability
[13] = Stability in human plasma assessed as parent compound remaining measured at 30 mins; assay type: ADME, cell-free; settings: read-out: Stability
[14] = Stability in human plasma assessed as parent compound remaining measured at 60 mins; assay type: ADME, cell-free; settings: read-out: Stability
[15] = Stability in human plasma assessed as parent compound remaining measured at 120 mins; assay type: ADME, cell-free; settings: read-out: Stability
[16] = Stability in human plasma assessed as parent compound remaining measured at 300 mins; assay type: ADME, cell-free; settings: read-out: Stability
[17] = Stability in human plasma assessed as half life; assay type: ADME, cell-free
[18] = Metabolic stability in human liver microsomes assessed as half life; assay type: ADME, Microsome
Procedure, shortened: (§1)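 Incubation with human liver microsomes; half-life obtained from depletion fit (R² reported), intrinsic clearance expressed per mg microsomal protein (μL/min/mg) and scaled to liver (mL/min/kg).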

[19] = Metabolic stability in human microsomes assessed as intrinsic clearance; assay type: ADME, Microsome; settings: read-out: CLH; procedure, shortened: as §1

Compound | EC50 [1] | CC50 [2] | selectivity ratio [3] | EC50 [4] | EC50 [5] | EC50 [6] | EC50 [7] | IC50 [8] | EC50 [9] | Ratio IC50 [10] | remaining at 0 min [11] | remaining at 0.25 h [12] | remaining at 0.5 h [13] | remaining at 1 h [14] | remaining at 2 h [15] | remaining at 5 h [16] | half-life [17] | half-life [18] | microsomal CLint [19]
CNC(c1ccnc(Nc2ccc(C#N)cc2)n1)c1ccc(-c2ccc(C#N)cc2)cc1C (stereo unspecified) | 33 nM | 12000 nM | 367 | 2440 nM | 743 nM | 1090 nM | 279 nM | 153 nM | 9200 nM | – | – | – | – | – | – | – | – | – | –
C/N=C(/c1ccnc(Nc2ccc(C#N)cc2)n1)c1ccc(-c2ccc(C#N)cc2)cc1C(F)(F)F | 35 nM | 119000 nM | 3280 | 352 nM | 415 nM | 435 nM | 290 nM | 180 nM | 3030 nM | – | – | – | – | – | – | – | – | – | –
CNC(c1ccnc(Nc2ccc(C#N)cc2)n1)c1ccc(-c2ccc(C#N)cc2)cc1F (stereo unspecified) | 64 nM | 13000 nM | 196 | ≥ 11000 nM | 10500 nM | 1910 nM | 368 nM | 783 nM | > 12700 nM | 0.96 | – | – | – | – | – | – | – | – | –
Cc1cc(-c2ccc(C#N)cc2)ccc1/C(=N\N)c1ccnc(Nc2ccc(C#N)cc2)n1 | 7 nM | > 291000 nM | > 45000 | 16 nM | 17 nM | 47 nM | 13 nM | 23 nM | 442 nM | – | – | – | – | – | – | – | – | – | –
N#Cc1ccc(Nc2nccc(/C(=N/N)c3c(F)cc(-c4ccc(C#N)cc4)cc3F)n2)cc1 | 9 nM | 23000 nM | 2480 | 16 nM | 44 nM | 64 nM | 38 nM | 31 nM | > 23100 nM | – | – | – | – | – | – | – | – | – | –
Cc1cc(C#N)cc(C)c1Oc1nc(Nc2ccc(C#N)cc2)nc(N)c1Br [ETRAVIRINE] | – | > 4600 nM | – | – | – | – | – | – | 20 nM | – | 100% | 102% | 95.4% | 97% | 92.1% | 78.5% | > 5 h | 1.09 h | 21.1 µL/min/mg
N#Cc1ccc(Nc2nccc(/C(=N/N)c3ccc(-c4ccc(C#N)cc4)cc3OC(F)(F)F)n2)cc1 | 40 nM | 171000 nM | 4310 | 180 nM | 182 nM | 260 nM | 340 nM | 72 nM | 1480 nM | – | – | – | – | – | – | – | – | – | –

— ChEMBL document CHEMBL6153064, “Structure-based discovery of novel diarylpyrimidines as potent and selective Non-Nucleoside reverse transcriptase inhibitors: From CH(CN)-Biphenyl-Diarylpyrimidines to CNNH2-Biphenyl-Diarylpyrimidines” (Eur J Med Chem, 2025)
